ChEMBL document CHEMBL4689842, “EUbOPEN Chemogenomics Library wave 1” (2021)
Where “and” joins values, the source holds several entries; their conditions need not be identical. Identical values can stand only once.

Test system: U2OS
Assay: Multiplex assay against U2OS
Format: toxicity, cell-based
Conditions: human, 1 µM, compound concentration 1 uM
In short: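 With compound added, live cells were imaged on a CQ1 microscope at 37°C and 5% CO2; staining with Hoechst33342, BioTracker Green Microtubule Cytoskeleton Dye, MitoTracker Red and Annexin V Alexa Fluor 680 had been done at seeding. The CellPathfinder machine-learning gating scheme split cells into Hoechst high-intensity objects or normal cells, normal cells into healthy, pyknosed or fragmented nuclei, and pyknosed cells into mitotic or apoptotic. The tubulin, mitochondrial-mass and membrane-permeability phenotypes are per cents of healthy-nucleus cells.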

CN([C@@H](Cc1ccc(OS(=O)(=O)c2cccc3cnccc23)cc1)C(=O)N1CCN(c2ccccc2)CC1)S(=O)(=O)c1cccc2cnccc12
Population Apoptotic (%) (12 h, replicate 1): 52% and 61%
Population Fragmented Nuclei (%) (12 h, replicate 1): 3% and 2%
Population Healthy Nuclei (%) (12 h, replicate 1): 83% and 89%
Population Hoechst High Intensity Objects (%) (12 h, replicate 1): 1%
Population Membrane Permeable-Phenotype (%) (12 h, replicate 1): 38% and 75%
Population Mitochondria Different-Phenotype (%) (12 h, replicate 1): 32% and 23%
Population Mitotic Cells (%) (12 h, replicate 1): 47% and 38%
Population Normal (%) (12 h, replicate 1): 98%
Population Pyknosed Nuclei (%) (12 h, replicate 1): 12% and 7%
Population Tubulin-Different-Phenotype (%) (12 h, replicate 1): 99%
Total Cell Count (12 h, replicate 1): 150 and 181
Population Apoptotic (%) (12 h, replicate 2): 25% and 40%
Population Fragmented Nuclei (%) (12 h, replicate 2): 16% and 6%
Population Healthy Nuclei (%) (12 h, replicate 2): 74% and 79%
Population Hoechst High Intensity Objects (%) (12 h, replicate 2): 13% and 15%
Population Membrane Permeable-Phenotype (%) (12 h, replicate 2): 33% and 69%
Population Mitochondria Different-Phenotype (%) (12 h, replicate 2): 46% and 45%
Population Mitotic Cells (%) (12 h, replicate 2): 75% and 60%
Population Normal (%) (12 h, replicate 2): 86% and 84%
Population Pyknosed Nuclei (%) (12 h, replicate 2): 9% and 13%
Population Tubulin-Different-Phenotype (%) (12 h, replicate 2): 100%
Total Cell Count (12 h, replicate 2): 104 and 101
Population Apoptotic (%) (24 h, replicate 1): 69% and 58%
Population Fragmented Nuclei (%) (24 h, replicate 1): 4% and 5%
Population Healthy Nuclei (%) (24 h, replicate 1): 75% and 73%
Population Hoechst High Intensity Objects (%) (24 h, replicate 1): 2% and 1%
Population Membrane Permeable-Phenotype (%) (24 h, replicate 1): 25% and 68%
Population Mitochondria Different-Phenotype (%) (24 h, replicate 1): 55%
Population Mitotic Cells (%) (24 h, replicate 1): 30% and 41%
Population Normal (%) (24 h, replicate 1): 97% and 98%
Population Pyknosed Nuclei (%) (24 h, replicate 1): 20% and 21%
Population Tubulin-Different-Phenotype (%) (24 h, replicate 1): 98% and 99%
Total Cell Count (24 h, replicate 1): 154 and 198
Population Apoptotic (%) (24 h, replicate 2): 57% and 53%
Population Fragmented Nuclei (%) (24 h, replicate 2): 15% and 12%
Population Healthy Nuclei (%) (24 h, replicate 2): 68%
Population Hoechst High Intensity Objects (%) (24 h, replicate 2): 12% and 9%
Population Membrane Permeable-Phenotype (%) (24 h, replicate 2): 32% and 54%
Population Mitochondria Different-Phenotype (%) (24 h, replicate 2): 62% and 70%
Population Mitotic Cells (%) (24 h, replicate 2): 42% and 46%
Population Normal (%) (24 h, replicate 2): 87% and 90%
Population Pyknosed Nuclei (%) (24 h, replicate 2): 15%
Population Tubulin-Different-Phenotype (%) (24 h, replicate 2): 100%
Total Cell Count (24 h, replicate 2): 99 and 102
